Measurements reported in PMC8621847 (Research in Pharmaceutical Sciences, 2021).
“Also recorded” adds a separate entry of the source.

Key:
HUVEC cell line = experiment: MTT cytotoxicity assay, HUVEC normal cell line; type: cell-based; details: Homo sapiens, 48 h, read-out: IC50 HUVEC
Method in brief: (§1)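 Cells grown in RPMI-1640 with 10% FBS and 1% penicillin/streptomycin, seeded at 5-7 × 10^4 per well, 37 °C, 5% CO2. Test compound at final 1, 4, 6, 8, 10, 40, 60, 80 and 100 μM for 48 h. MTT (5 mg/mL in PBS) added for 3 h, formazan dissolved in DMSO, absorbance read at 570 nm. Doxorubicin (20 μM) was the positive control, untreated cells set 100% viability, and medium was the blank. Triplicate, repeated on three days.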

MCF-7 cell line = experiment: MTT cytotoxicity assay, MCF-7 cell line; type: cell-based; details: for cytotoxic effect on MCF-7 cell line (in words): MTT assay; for improvement of cytotoxicity by hybridization, compared with VIIa and VIIb: MCF-7, fused pyrazole hybrids versus benzoxazinones VIIa and VIIb
Method in brief: as §1

For `Cc1nc2ccccc2c(=O)n1N1C(=O)/C(=C/c2ccc(Cl)cc2)N=C1c1ccccc1` [XIIIa, (Z)-3-(4-(4-chlorobenzylidene)-5-oxo-2-phenyl-4,5-dihydro-1H-imidazol-1-yl)-2-methylquinazolin-4(3H)-one], which IC50 (HUVEC cell line) is on record?
Its IC50 is 94.41 ± 0.89 µM.

Which “cytotoxic effect on MCF-7 cell line (in words)” value (MCF-7 cell line) does the source give for `O=C1OC(c2ccccc2)=N/C1=C\c1ccc([N+](=O)[O-])cc1` [Vb, (Z)-4-(4-nitrobenzylidene)-2-phenyloxazol-5(4H)-one] here?
Its value is “no remarkable cytotoxic effect; also recorded: no inhibitory activity”.

And the IC50 (HUVEC cell line)?
Its IC50 is 93.3 ± 4.11 µM.

For `Cc1nc2ccccc2c(=O)n1N1C(=O)/C(=C/c2ccc([N+](=O)[O-])cc2)N=C1c1ccccc1` [XIIIb, (Z)-2-methyl-3-(4-(4-nitrobenzylidene)-5-oxo-2-phenyl-4,5-dihydro-1H-imidazol-1-yl) quinazolin-4(3H)-one], which IC50 (HUVEC cell line) is on record?
Its IC50 is 81.2 ± 6.17 µM.

Which IC50 (HUVEC cell line) does the source give for `O=C(N/C(=C/c1ccc(Cl)cc1)c1nc2ccccc2c(=O)o1)c1ccccc1` [VIIa, (E)-N-(2-(4-chlorophenyl)-1-(4-oxo-4H-benzo[d][1,3]oxazin-2-yl)vinyl)benzamide] here?
Its IC50 is 72.2 ± 1.5 µM.

Which results are given for `O=C(N/C(=C/c1ccc([N+](=O)[O-])cc1)c1nc2ccccc2c2cc(=O)[nH]n12)c1ccccc1` [IXb, (E)-N-(2-(4-nitrophenyl)-1-(2-oxo-2,3-dihydropyrazolo[1,5-c]quinazolin-5-yl)vinyl) benzamide]?
improvement of cytotoxicity by hybridization, compared with VIIa and VIIb (MCF-7 cell line): 3-4 times; IC50 (HUVEC cell line): 96.2 ± 4.66 µM

What does the source list for `O=C(N/C(=C/c1ccc(Cl)cc1)c1nc2ccccc2c2cc(=O)[nH]n12)c1ccccc1` [IXa, (E)-N-(2-(4-chlorophenyl)-1-(2-oxo-2,3-dihydropyrazolo[1,5-c]quinazolin-5-yl)vinyl)benzamide]?
improvement of cytotoxicity by hybridization, compared with VIIa and VIIb (MCF-7 cell line): 3-4 times; IC50 (HUVEC cell line): 79 ± 3.71 µM

What does the source list for `O=C1OC(c2ccccc2)=N/C1=C\c1ccc(Cl)cc1` [Va, (Z)-4-(4-chlorobenzylidene)-2-phenyloxazol-5(4H)-one]?
cytotoxic effect on MCF-7 cell line (in words) (MCF-7 cell line): no remarkable cytotoxic effect; also recorded: no inhibitory activity; IC50 (HUVEC cell line): 96.4 ± 2.22 µM

Which IC50 (HUVEC cell line) does the source give for `COc1cccc2c1C(=O)c1c(O)c3c(c(O)c1C2=O)C[C@@](O)(C(=O)CO)C[C@@H]3O[C@H]1C[C@H](N)[C@H](O)[C@H](C)O1` [Doxorubicin, reference compound] here?
The IC50 was 21.17 ± 0.05 µM.
